Where a SMILES comes first, the peptide text is derived from it. [ ]: non-standard residue; d: D form. d(aIle) = CC[C@H](C)[C@@H](N)C(=O)O; Nva = CCC[C@H](N)C(=O)O; Sar = CNCC(=O)O

The values that follow come from ChEMBL document CHEMBL1143597, “Thrombospondin-1 mimetic peptide inhibitors of angiogenesis and tumor growth: design, synthesis, and optimization of pharmacokinetics and biological activities” (J Med Chem, 2005).

Test [1] in a line: In vitro inhibitory concentration against HMVE cell migration was determined. Format: functional, cell-based. The following applies: Homo sapiens. The method in brief: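 Primary HMVEC grown to 80-90% confluency, starved 18 h in EBM with 5% FCS, labelled with calcein AM 30 min at room temperature. Cells with or without compound (in D5W) are placed above a filter with VEGF (10 ng) below, then held 4 h at 37 °C, 5% CO2. Unmigrated cells are wiped off and fluorescence is read (485/530). % inhibition is taken versus the VEGF positive control.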

A short description of test [2]: In vitro inhibitory concentration against HMVEC endothelial tube formation was determined; […]. It is filed as functional, Homo sapiens.
Test [3] can be described thus: In vitro inhibitory concentration against HMVEC endothelial tube formation was determined; 0.25 - 0.10 nM. It is filed as functional, Homo sapiens.
Test [4] in a line: In vitro inhibitory concentration against HMVEC endothelial tube formation was determined. It is filed as functional, Homo sapiens.
Test [5] is described as follows: In vitro inhibitory concentration against HMVEC endothelial tube formation was determined; 200 - 100 nM. It is filed as functional, Homo sapiens.
A short description of test [6]: Inhibitory concentration against TSP-1 binding towards HMVEC cell line migration. It is filed as functional, cell-based. Conditions: Homo sapiens.
Test [7] can be described thus: In vitro inhibitory concentration against HMVEC endothelial tube formation was determined; 50 - 25 nM. It is filed as functional, Homo sapiens.

As for `CCC[C@H](NC(=O)[C@@H](NC(=O)[C@H](CCCN=C(N)N)NC(=O)[C@@H](NC(=O)[C@H](NC(=O)[C@@H](NC(=O)CNC(C)=O)C(C)C)[C@H](C)CC)[C@@H](C)O)[C@@H](C)CC)C(=O)NCC`, the IC50 (as a rule, the concentration at which inhibition is half-maximal) in test [1] worked out at 1.45 nM. This counts as single-digit nanomolar. As to `CCC[C@@H](C(=O)N[C@H](C(=O)N[C@@H](CCCN=C(N)N)C(=O)N1CCC[C@H]1C(=O)NCC)[C@@H](C)CC)N(C)C(=O)[C@@H](NC(=O)[C@H](NC(=O)[C@@H](NC(=O)CNC(=O)CN(C)C(=O)CCC(=O)O)C(C)C)[C@H](C)CC)[C@@H](C)O`, the IC50 in test [2] stood at 10 nM; in test [1] it was 0.45 nM. As to `CCNC(=O)[C@H](CCCN=C(N)N)NC(=O)[C@@H](NC(=O)[C@H](CCCN=C(N)N)NC(=O)[C@@H](NC(=O)[C@H](NC(=O)[C@@H](NC(=O)CNC(C)=O)C(C)C)[C@H](C)CC)[C@@H](C)O)[C@@H](C)CC`, the IC50 in test [1] was more than 100 nM. Regarding `CCC[C@@H](C(=O)N[C@H](C(=O)N[C@@H](CCCN=C(N)N)C(=O)N1CCC[C@H]1C(=O)NC(C)C)[C@@H](C)CC)N(C)C(=O)[C@@H](NC(=O)[C@H](NC(=O)[C@@H](NC(=O)CNC(=O)CN(C)C(=O)CCC(=O)O)C(C)C)[C@H](C)CC)[C@@H](C)O`, the values for the IC50 in test [3] and in test [1] were 0.25 nM and 0.06 nM, respectively. Compound `CCC[C@H](NC(=O)[C@@H](NC(=O)[C@H](NC(=O)[C@@H](NC(=O)CNC(C)=O)C(C)C)[C@H](C)CC)[C@@H](C)O)C(=O)N[C@H](C(=O)N[C@@H](CCCN=C(N)N)C(=O)NCC)[C@@H](C)CC` yielded an IC50 in test [1] of 4.22 nM. Regarding `CCC[C@H](NC(=O)[C@@H](NC(=O)[C@H](NC(=O)[C@@H](NC(=O)CNC(=O)CN(C)C(C)=O)C(C)C)[C@H](C)CC)[C@@H](C)O)C(=O)N[C@H](C(=O)N[C@@H](CCCN=C(N)N)C(=O)N1CCC[C@H]1C(=O)NC(C)C)[C@@H](C)CC`, the results for the IC50 in test [4] and in test [1] were more than 1000 nM and 29 nM, respectively. In test [1], `CCC[C@H](NC(=O)[C@@H](NC(=O)[C@H](NC(=O)[C@@H](NC(=O)CNC(C)=O)C(C)C)[C@H](C)CC)[C@@H](C)O)C(=O)N[C@H](C(=O)N[C@@H](CCCN=C(N)N)C(=O)N1CCC[C@H]1C(=O)NCC)[C@@H](C)CC` showed an IC50 of 0.07 nM. `CCC[C@H](NC(=O)[C@@H](NC(=O)[C@H](NC(=O)[C@@H](NC(=O)CNC(=O)CN(C)C(=O)CCC(=O)O)C(C)C)[C@H](C)CC)[C@@H](C)O)C(=O)N[C@H](C(=O)N[C@@H](CCCN=C(N)N)C(=O)N1CCC[C@H]1C(=O)NCC)[C@@H](C)CC`: the IC50 in test [2] amounted to 10 nM; in test [1] it was 0.26 nM. Turning to `CCC[C@H](NC(=O)[C@@H](NC(=O)[C@H](NC(=O)[C@@H](NC(=O)CNC(=O)CN(C)C(C)=O)C(C)C)[C@H](C)CC)[C@@H](C)O)C(=O)N[C@H](C(=O)N[C@@H](CCCN=C(N)N)C(=O)N1CCC[C@H]1C(=O)NCC)[C@@H](C)CC` [ABT 510] (Ac-[Sar]GV[dI]T[Nva]IRP-NHEt), the IC50 turned out to be 200 nM in test [5] and 0.03 nM in test [6]. Take `CCC[C@@H](C(=O)N[C@H](C(=O)N[C@@H](CCCN=C(N)N)C(=O)N1CCC[C@H]1C(=O)NCC)[C@@H](C)CC)N(C)C(=O)[C@@H](NC(=O)[C@H](NC(=O)[C@@H](NC(=O)CNC(=O)CN(C)C(C)=O)C(C)C)[C@H](C)CC)[C@@H](C)O`: the IC50 in test [7] worked out at 50 nM; in test [1] it was 0.54 nM. Regarding `CCC[C@H](NC(=O)[C@@H](NC(=O)[C@H](NC(=O)[C@@H](NC(=O)CNC(=O)CN(C)C(C)=O)C(C)C)[C@@H](C)CC)[C@@H](C)O)C(=O)N[C@H](C(=O)N[C@@H](CCCNC(=N)N)C(=O)N1CCC[C@H]1C(=O)NCC)[C@@H](C)CC` [ABT-510] (Ac-[Sar]GV[d(aIle)]T[Nva]IRP-NHEt), the IC50 in test [2] worked out at 10 nM; in test [6], 0.89 nM.
